Experimental data published in ChEMBL document CHEMBL2034928, “Synthesis of [(11)C]dehydropravastatin, a PET probe potentially useful for studying OATP1B1 and MRP2 transporters in the liver” (Bioorg Med Chem, 2012).

What was measured:
Intestine [1] = assay: Drug uptake in Sprague-Dawley rat intestine at 22 MBq/body, iv administered as bolus coadministered with rifampicin measured after 60 mins by PET analysis; format: ADME, organism-based; settings: in vivo, 1 h
Outline: (§1)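 Rats were anesthetized with 1.5% isoflurane in nitrous oxide/oxygen (7/3). The 11C tracer (approx. 22 MBq per animal) was given as an IV bolus through a tail-vein catheter, followed by a 60 min microPET emission scan. Regions of interest were set on liver, intestine, kidney and urinary bladder. Uptake was decay-corrected to injection time and expressed as % dose/tissue or % dose/mL blood, normalized to injected radioactivity. Rifampicin was infused at 1.5 µmol/min/kg where applied.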

Hepatocyte [2] = assay: Metabolic stability in rat hepatocytes; format: ADME, cell-based
[3] = Drug uptake in Mrp2 hereditary-deficient Sprague-Dawley rat bile at 22 MBq, iv administered as bolus after 20 mins by PET analysis; format: ADME, organism-based; settings: in vivo
Liver [4] = assay: Drug uptake in Sprague-Dawley rat liver at 22 MBq/body, iv administered as bolus coadministered with rifampicin measured after 2 mins by PET analysis; format: ADME, organism-based; settings: in vivo; outline: as §1
Blood [5] = assay: Drug metabolism in Mrp2 hereditary-deficient Sprague-Dawley rat blood assessed as radiometabolite formation at 22 MBq, iv administered as bolus at 2 mins by PET analysis; format: ADME, organism-based; settings: in vivo
Outline: (§2)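 Radiometabolite analysis, run apart from the PET scans. Blood, liver homogenate and bile were mixed with an equal volume of acetonitrile and centrifuged at 12,000 rpm for 2 min at 4 °C. The supernatant was diluted with mobile phase and run on reversed-phase HPLC (10 mM ammonium acetate/acetonitrile gradient, 2.0 mL/min). Detection was UV 254 nm plus a NaI(Tl) positron detector, reading intact tracer against metabolites.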

[6] = Drug metabolism in Mrp2 hereditary-deficient Sprague-Dawley rat bile assessed as radiometabolite formation at 22 MBq, iv administered as bolus within 20 mins by PET analysis; format: ADME, organism-based; settings: in vivo; outline: as §2
Kidney = assay: Drug uptake in Sprague-Dawley rat kidney at 22 MBq/body, iv administered as bolus measured up to 2 mins by PET analysis; format: ADME, organism-based; settings: in vivo; outline: as §1
Intestine [7] = assay: Drug uptake in Sprague-Dawley rat intestine at 22 MBq/body, iv administered as bolus measured after 60 mins by PET analysis; format: ADME, organism-based; settings: in vivo, 1 h; outline: as §1
[8] = Drug uptake in Sprague-Dawley rat urinary bladder at 22 MBq/body, iv administered as bolus measured after 60 mins by PET analysis; format: ADME, organism-based; settings: in vivo, 1 h; outline: as §1
Liver [9] = assay: Drug metabolism in Mrp2 hereditary-deficient Sprague-Dawley rat liver assessed as radiometabolite formation at 22 MBq, iv administered as bolus within 20 mins by PET analysis; format: ADME, organism-based; settings: in vivo; outline: as §2
Hepatocyte [10] = assay: Metabolic stability in human hepatocytes; format: ADME, cell-based
Blood [11] = assay: Drug metabolism in Mrp2 hereditary-deficient Sprague-Dawley rat blood assessed as radiometabolite formation at 22 MBq, iv administered as bolus within 20 mins by PET analysis; format: ADME, organism-based; settings: in vivo; outline: as §2
Liver [12] = assay: Drug uptake in Sprague-Dawley rat liver at 22 MBq/body, iv administered as bolus measured up to 2 mins by PET analysis; format: ADME, organism-based; settings: in vivo; outline: as §1
Liver [13] = assay: Drug uptake in Mrp2 hereditary-deficient Sprague-Dawley rat liver at 22 MBq, iv administered as bolus after 20 mins by PET analysis; format: ADME, organism-based; settings: in vivo; outline: as §1
Blood [14] = assay: Drug uptake in Mrp2 hereditary-deficient Sprague-Dawley rat blood at 22 MBq, iv administered as bolus after 20 mins by PET analysis; format: ADME, organism-based; settings: in vivo; outline: as §1

- Drug uptake (Intestine [1]): Not Active
- Stability (Hepatocyte [2]): Stable
- Drug uptake [3]: Active
- Drug uptake (Liver [4]): Not Active
- Drug metabolism (Blood [5]): Active
- Drug metabolism [6]: Active
- Drug uptake (Kidney): Active
- Drug uptake (Intestine [7]): 67.9%
- Drug uptake [8]: 1.51%
- Drug metabolism (Liver [9]): Active
- Stability (Hepatocyte [10]): Stable
- Drug metabolism (Blood [11]): Active
- Drug uptake (Liver [12]): Active
- Drug uptake (Liver [13]): Active
- Drug uptake (Blood [14]): Active
Structure (SMILES): C/C(=C\[11CH3])C(=O)O[C@H]1C[C@H](O)C=C2C=C[C@H](C)[C@H](CC[C@@H](O)C[C@@H](O)CC(=O)[O-])[C@H]21.[Na+]
